In ChEMBL document CHEMBL1143553, “Muscarinic allosteric enhancers of ligand binding: pivotal pharmacophoric elements in hexamethonio-type agents” (J Med Chem, 2005):
Values belong to the molecule of their own block, whether it stands above or below them.

Experiments:
Format in all cases: tissue-based
[1] = biological target: T1, Muscarinic acetylcholine receptor M2 (Sus scrofa) (UniProt P06199); experiment: Inhibition of [3H]NMS dissociation from muscarinic acetylcholine receptor M2 of pig heart ventricle homogenates; n=11
T1 sequence (whole entry): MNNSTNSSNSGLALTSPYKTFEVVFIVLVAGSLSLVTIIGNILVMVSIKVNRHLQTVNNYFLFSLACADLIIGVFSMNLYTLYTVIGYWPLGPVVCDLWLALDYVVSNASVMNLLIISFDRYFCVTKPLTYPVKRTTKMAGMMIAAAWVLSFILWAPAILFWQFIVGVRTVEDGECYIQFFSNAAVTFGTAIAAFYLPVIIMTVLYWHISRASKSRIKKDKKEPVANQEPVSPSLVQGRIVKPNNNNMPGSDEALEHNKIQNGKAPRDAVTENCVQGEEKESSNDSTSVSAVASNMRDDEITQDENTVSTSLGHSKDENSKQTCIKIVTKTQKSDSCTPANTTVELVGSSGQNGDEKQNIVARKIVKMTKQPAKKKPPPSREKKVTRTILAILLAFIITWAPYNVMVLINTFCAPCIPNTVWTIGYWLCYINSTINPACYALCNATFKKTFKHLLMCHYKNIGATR
How it was run: (§1)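 Two-point kinetic dissociation assay in porcine heart homogenates (M2) at 37 °C, 3 mM MgHPO4/50 mM Tris-HCl, pH 7.3. Membranes were preincubated 30 min with 0.2 nM [3H]NMS. Dissociation was started by 1 µM atropine alone or plus test compound, and specific binding measured at t = 0 and 10. Apparent k-1 relative to control was plotted against log concentration and fitted by four-parameter logistic (slope unity) for EC50,diss.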

[2] = biological target: T1, Muscarinic acetylcholine receptor M2 (Sus scrofa); experiment: Cooperativity for muscarinic acetylcholine receptor M2 of pig heart ventricle homogenates; n=8
How it was run: (§2)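 Pig heart ventricle homogenate (M2) equilibrium binding at 37 °C in 3 mM MgHPO4/50 mM Tris-HCl, pH 7.3. Increasing concentrations of test compound were incubated with membranes and 0.2 nM [3H]NMS. Incubation time for equilibrium in presence of allosteric agent was computed from dissociation kinetics. Nonspecific binding was defined with 1 µM atropine. Bound and free were separated by vacuum filtration, with scintillation counting.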

[3] = biological target: T1, Muscarinic acetylcholine receptor M2 (Sus scrofa); experiment: Affinity for muscarinic acetylcholine receptor M2 of pig heart ventricle homogenates; n=8; how it was run: as §2
[4] = biological target: T1, Muscarinic acetylcholine receptor M2 (Sus scrofa); experiment: Cooperativity for muscarinic acetylcholine receptor M2 of pig heart ventricle homogenates; n=4; how it was run: as §2
[5] = biological target: T1, Muscarinic acetylcholine receptor M2 (Sus scrofa); experiment: Affinity for muscarinic acetylcholine receptor M2 of pig heart ventricle homogenates; n=4; how it was run: as §2
[6] = biological target: T1, Muscarinic acetylcholine receptor M2 (Sus scrofa); experiment: Inhibition of [3H]NMS dissociation from muscarinic acetylcholine receptor M2 of pig heart ventricle homogenates; n=6; how it was run: as §1
[7] = biological target: T1, Muscarinic acetylcholine receptor M2 (Sus scrofa); experiment: Inhibition of [3H]NMS dissociation from muscarinic acetylcholine receptor M2 of pig heart ventricle homogenates; n=3; how it was run: as §1
[8] = biological target: T1, Muscarinic acetylcholine receptor M2 (Sus scrofa); experiment: Cooperativity against muscarinic acetylcholine receptor M2 of pig heart ventricle homogenates; n=; how it was run: as §2
[9] = biological target: T1, Muscarinic acetylcholine receptor M2 (Sus scrofa); experiment: Affinity for muscarinic acetylcholine receptor M2 of pig heart ventricle homogenates; n=3; how it was run: as §2
[10] = biological target: T1, Muscarinic acetylcholine receptor M2 (Sus scrofa); experiment: Cooperativity for muscarinic acetylcholine receptor M2 of pig heart ventricle homogenates; n=5; how it was run: as §2
[11] = biological target: T1, Muscarinic acetylcholine receptor M2 (Sus scrofa); experiment: Affinity for muscarinic acetylcholine receptor M2 of pig heart ventricle homogenates; n=5; how it was run: as §2
[12] = biological target: T1, Muscarinic acetylcholine receptor M2 (Sus scrofa); experiment: Inhibition of [3H]NMS dissociation from muscarinic acetylcholine receptor M2 of pig heart ventricle homogenates; n=5; how it was run: as §1

- pEC50 diss [1]: 8.36
- p alpha [2]: 0.37
- pKA [3]: 8.29
SMILES: CC(C)(CN1C(=O)c2cccc3cccc(c23)C1=O)C[N+](C)(C)CCCCCC[N+](C)(C)CCCN1C(=O)c2ccccc2C1=O

- p alpha [4]: -0.2
- pKA [5]: 7.24
- pEC50 diss [6]: 6.94
SMILES: C[N+](C)(CCCCCC[N+](C)(C)CCCN1C(=O)c2cccc3cccc(c23)C1=O)CCCN1C(=O)c2ccccc2C1=O

- pEC50 diss [7]: 7.28
- p alpha [8]: -0.01
- pKA [9]: 7.28
SMILES: CC(C)(CN1C(=O)c2ccccc2C1=O)C[N+](C)(C)CCCCCC[N+](C)(C)CCCN1C(=O)c2cccc3cccc(c23)C1=O

- p alpha [10]: 0.56
- pKA [11]: 7.41
- pEC50 diss [12]: 7.73
SMILES: CC(C)(CN1C(=O)c2ccccc2C1=O)C[N+](C)(C)CCCCCC[N+](C)(C)CC(C)(C)CN1C(=O)c2cccc3cccc(c23)C1=O
